For 70 compounds, cytotoxicity results are on record in ChEMBL document CHEMBL4513216, “Probing the Open Global Health Chemical Diversity Library for Multistage-Active Starting Points for Next-Generation Antimalarials” (ACS Infect Dis, 2020).

This series is described as follows: Toxicity liver stage against HepG2, at 10uM. Particulars: human, HepG2-A16-CD81EGFP cells; read-out: INHIBITION
On the set-up: test concentration 10 uM, cell line HepG2-A16-CD81EGFP. Type of series: cell-based. Summed up: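 Uninfected HepG2-A16-CD81EGFP cells, 3 × 10^3 per well, 1536-well, plated on prespotted compound at 10 μM final, parasite-free screening media added to match infected plates; puromycin 10 μM positive, DMSO 0.5% negative; run in parallel with 48 h PbLuc assay at 37 °C, 5% CO2; viability by CellTiter-Glo luminescence, normalized to controls.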

Take `O=C(CCOc1ccc(Cl)cc1)N1CCN(c2cnccn2)CC1`: the cytotoxicity at 10 µM was -2.65%.
As for `COC(=O)CCCN(C)C(=O)c1cc(F)cc2[nH]cnc12`, the cytotoxicity at 10 µM is -2.23%.
The value for `CCN1C(=O)C2(CCOCC2)c2cc(NC(=O)c3ccco3)ccc21` was -10.3%; that for `CC(=O)NCc1nnc2n1CCN(c1nc(C)nc3sccc13)CC2` was 15.5%; that for `CNc1cc(C)nc(N2C[C@H](NC(=O)C3CCOCC3)[C@@H](C3CC3)C2)n1` was 4.41%.
With `O=C1CN(Cc2cc(O)c3cccc(F)c3n2)CCN1C1CCCC1`, the cytotoxicity at 10 µM came to 4.45%.
The value for `Cn1c(N)nnc1SCc1cc(Br)ccc1Cl` was -21.7%; that for `Cc1csc(CN2C[C@@H]3CN(S(C)(=O)=O)CCO[C@@H]3C2)n1` was -98.3%.
Turning to `Cc1cc(Cl)ccc1NCc1ccc(C(=O)N(C)C)[nH]1`, the cytotoxicity at 10 µM was 7.31%.
`Cc1c(S(=O)(=O)N2CCCC2c2nnc(-c3ccsc3)o2)cnn1C` (stereo not given): the cytotoxicity at 10 µM amounted to 3.04%.
In the case of `COCCNC(=O)N1CCCC(COc2ccccc2)C1` (stereo not given), the cytotoxicity at 10 µM was found to be 0.186%.
The result for `COc1ccccc1CC(C)(C)NC(=O)CNS(C)(=O)=O` reads 4.21%; that for `CNC(=O)c1ccc(-c2ccccc2)n1C`, -1.6%; that for `Cc1ccc(-c2noc(CCC(=O)NC(C)Cn3cccn3)n2)cc1` (stereo not given), 8.41%.
`CCS(=O)(=O)N1CCC(Nc2c(F)cc(C#N)cc2F)CC1`: the cytotoxicity at 10 µM came to 8.13%.
The result for `C=C(C)CN(CC)C(=O)Nc1ccccc1CN(C)C(C)=O` reads -9.6%.
The value for `CC(C)(C)C(Cn1ccnc1)NC(=O)NCc1ccco1` (stereo not given) was -1.85%.
The result for `CCc1ccc(NC(=O)N2C[C@@H]3C[C@H](C(=O)NC4CCC4)[C@H](C2)O3)cc1` reads -2.25%; that for `Cc1nnc(SC2CCc3ccccc3NC2=O)o1` (stereo not given), 1.35%.
On to `Cc1cc(C(=O)N2C[C@@H]3CC[C@H]2CN(Cc2ccccn2)C3)nc(C)n1`, for which the cytotoxicity at 10 µM was found to be 2.36%.
Take `O=C(NCCc1nccs1)N1CCC(n2cccc2)CC1`: the cytotoxicity at 10 µM is 5.87%.
The value for `CC(O)CN1CCC(CN(C)Cc2cccc(C(=O)N(C)C)c2)CC1` (stereo not given) was -5.74%; that for `O=C(NC1CCN(c2ccc(-c3ccccc3F)nn2)C1)c1ccc[nH]1` (stereo not given) was 7.4%; that for `Cc1c(C(=O)N2CC(=O)N(C)C2)nnn1-c1cccc2cccnc12` was 5.64%.
Regarding `COc1c(CNC2CCc3c(Cl)cccc32)c(C)nn1C` (stereo not given), the cytotoxicity at 10 µM stood at 13.3%.
The value for `Cn1cnc2c1CCN(CCCOc1ccc(S(C)(=O)=O)cc1)C2` was 4.94%; that for `CCCNC(=O)Nc1cccc2c1CCN(S(C)(=O)=O)C2` was -7.92%.
The value for `O=C(O)C(c1ccc2[nH]ccc2c1)N1CCN(c2cnccn2)CC1` (stereo not given) was 2.56%; that for `CCOCC(=O)N1CCC(c2nccn2Cc2cscn2)CC1` was -5.58%.
As to `Cc1ccc(OCC(=O)NC2(C#N)CCSCC2)cc1C`, the cytotoxicity at 10 µM turned out to be 5.7%.
The result for `Cc1cc(CN(C)C(=O)NCc2ccnc(OC3CCCC3)c2)no1` reads 9.52%.
Turning to `O=C(NCC(F)(F)F)C1CSCN1S(=O)(=O)c1ccc(F)cc1` (stereo not given), the cytotoxicity at 10 µM was 1.85%.
The value for `Cc1cc(C(=O)N2C[C@@H]3CC[C@H]2CN(Cc2ccccn2)C3)nc(N)n1` was -0.0925%; that for `COC(=O)N1CC(C)=C(C)CN1C(=O)Nc1ccc(Cl)c(Cl)c1` was -1.53%; that for `Cn1cc(CN2CCc3c(cnc(-c4ccccc4)c3C(=O)O)C2)cn1` was 4.2%.
The value for `CN(c1cccnc1N1CCCC1)S(=O)(=O)c1cnn(C)c1` was -4.28%; that for `Cc1ccoc1C(=O)N1CCO[C@H]2[C@H](OCCN(C)C)CC[C@@H]21` was -5.88%; that for `CC(=O)N1CCc2[nH]cnc2C12CCN(C(=O)Cc1ccccn1)CC2` was 1.76%.
`COc1cccc2c1OCC(NC(=O)NC1CCN(C3CC3)CC1)C2` (stereo not given): the cytotoxicity at 10 µM was -10.7%.
Consider `CCn1ncc(S(=O)(=O)NC(C)c2cc(OC)ccc2OC)c1C` (stereo not given), for which the cytotoxicity at 10 µM was -4.48%.
The value for `CC(=O)N[C@@H]1CN(C(=O)c2cccc(C)c2)C[C@H]1O` was -2.48%; that for `Cc1ccc(CC(=O)N(CC2CN(C)CCO2)c2nccs2)cn1` (stereo not given) was -9.89%.
The value for `O=C(NCc1ccco1)[C@@H]1COC[C@H]2CN(c3ncc(F)cn3)C[C@H]21` was -5.67%.
The value for `c1cnc(N2C[C@H](OCC3CCOCC3)[C@H]3COC[C@H]32)nc1` was -1.92%.
Consider `COCC(O)CNC(=O)c1coc(COc2cccc(F)c2)n1` (stereo not given), for which the cytotoxicity at 10 µM was -139%.
Take `CCCNC(=O)N1CCc2ccc(S(=O)(=O)N3CCOCC3)cc2C1`: the cytotoxicity at 10 µM was -2.56%.
The result for `CN(C)c1cc(C(=O)N2CCN(c3cnccn3)CC2)ccn1` reads -7.64%; that for `NC(=O)c1cccc(CCNC(=O)N2Cc3ccccc3C2)c1`, -9.86%; that for `COCCN(Cc1ccoc1)C(=O)c1cccnc1SC`, 12.4%.
Take `O=C(c1ccc(F)cc1)N1C[C@@H]2COC[C@]2(COc2cccnc2)C1`: the cytotoxicity at 10 µM was -100%.
With `COCCN1CCCC(CN(C)c2nc3c(s2)c(C)nn3C)C1` (stereo not given), the cytotoxicity at 10 µM came out at 5.37%.
The value for `Cc1cc(C[C@@H]2COC[C@H]2NCc2ccc(C)c(C)c2)on1` was 8.1%.
For `CCOC(=O)N1CCN(C(=O)Cc2c(C)nc(C)[nH]c2=O)CC1`, the cytotoxicity at 10 µM was -6.31%.
The result for `O=C(Nc1ccc2c(c1)OCCO2)N1CCCN(Cc2cccs2)CC1` reads 3.45%; that for `CC(C)(C)S(=O)(=O)CCNC1CSCCc2ccccc21` (stereo not given), -2.35%.
The result for `Cc1nccn1-c1ncccc1CNC(=O)c1ccc(O)nc1` reads -7.55%.
The value for `O=C1CC[C@@H]2[C@@H](CCN2Cc2ccccn2)N1CC1CC1` was 4.76%; that for `c1cnn(CCNCc2ccc(N3CCCCC3)cc2)c1` was -10.1%.
In the case of `CNc1ncc(C(=O)N2CCC(CCc3ccccc3)CC2)cn1`, the cytotoxicity at 10 µM was 13.1%.
The value for `O=C(C1CCOCC1)N1CC[C@@H](O)[C@@H]1Cc1ccccc1` was 0.375%.
The result for `c1cn(CCNc2nc(NC3CC3)nc3c2CCNCC3)nn1` reads -52.8%; that for `CNC(=O)c1cc2c(nc1N(C)C)CCN(S(=O)(=O)CC(C)C)CC2`, -3.85%; that for `CCN1CC(C(=O)NC(C)(C)C)CC1=O` (stereo not given), -2.91%.
The value for `COc1cc(N2CCC3(CC2)CN(S(C)(=O)=O)c2ccccc23)ncn1` was 12.8%.
As to `Cn1nc2c(cc1=O)CN(CC1CCCCO1)CC2` (stereo not given), the cytotoxicity at 10 µM turned out to be 2.58%.
Take `O=C1NCCO[C@H]2CN(C(=O)CC3Cc4ccccc4C3)CC[C@@H]12`: the cytotoxicity at 10 µM was -106%.
The result for `CC(C)(O)CN1CC(C)(C)CN(C(=O)CCc2ccccc2)CC1=O` reads 2.37%.
The value for `CCn1ccnc1CN(C)Cc1nc(CCC(C)C)no1` was 2.89%.
The value for `Cc1cnn(CC2CN(Cc3nccn3CC(F)(F)F)CCO2)c1` (stereo not given) was -11.7%; that for `CN1CCC(c2cccc(-c3ccc(C(=O)O)cc3)n2)CC1` was -0.358%.
